ChEMBL document CHEMBL1127608, “Non-peptide fibrinogen receptor antagonists. 2. Optimization of a tyrosine template as a mimic for Arg-Gly-Asp” (J Med Chem, 1994)
pIC50: −log10 of the molar value. Peptide text beside a SMILES is read from it.

Key:
Integrin alpha-V/beta-3 [1] = molecular target: T1, Integrin alpha-V/beta-3 (Homo sapiens, UniProt P05106+P06756); test: Inhibition of human umbilical vein endothelial cell adhesion to vitronectin; format: functional, cell-based
[2] = (§1) Inhibition of human umbilical vein endothelial cell adhesion to fibronectin; format: functional, cell-based
Integrin alpha-V/beta-3 [3] = molecular target: T1, Integrin alpha-V/beta-3; test: Inhibition of human umbilical vein endothelial cell adhesion to fibrinogen; format: functional, cell-based
Integrin alpha-5/beta-1 = Integrin alpha-5/beta-1 (Homo sapiens, UniProt P05556+P08648); test: as §1; format: functional, cell-based
[4] = molecular target: T2, Integrin alpha-IIb/beta-3 (Homo sapiens, UniProt P05106+P08514); test: Inhibition of platelet aggregation as the concentration necessary to inhibit the change in light.; format: functional
Summary of the method: (§2)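 Human gel-filtered platelets at 2 × 10^8/mL were mixed with 0.1 mg/mL human fibrinogen, 1 mM CaCl2 and compound, then aggregated with 10 µM ADP. Light transmittance was compared between control and treated samples.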
Target sequence in this assay (P05106 27-788 limits assumed): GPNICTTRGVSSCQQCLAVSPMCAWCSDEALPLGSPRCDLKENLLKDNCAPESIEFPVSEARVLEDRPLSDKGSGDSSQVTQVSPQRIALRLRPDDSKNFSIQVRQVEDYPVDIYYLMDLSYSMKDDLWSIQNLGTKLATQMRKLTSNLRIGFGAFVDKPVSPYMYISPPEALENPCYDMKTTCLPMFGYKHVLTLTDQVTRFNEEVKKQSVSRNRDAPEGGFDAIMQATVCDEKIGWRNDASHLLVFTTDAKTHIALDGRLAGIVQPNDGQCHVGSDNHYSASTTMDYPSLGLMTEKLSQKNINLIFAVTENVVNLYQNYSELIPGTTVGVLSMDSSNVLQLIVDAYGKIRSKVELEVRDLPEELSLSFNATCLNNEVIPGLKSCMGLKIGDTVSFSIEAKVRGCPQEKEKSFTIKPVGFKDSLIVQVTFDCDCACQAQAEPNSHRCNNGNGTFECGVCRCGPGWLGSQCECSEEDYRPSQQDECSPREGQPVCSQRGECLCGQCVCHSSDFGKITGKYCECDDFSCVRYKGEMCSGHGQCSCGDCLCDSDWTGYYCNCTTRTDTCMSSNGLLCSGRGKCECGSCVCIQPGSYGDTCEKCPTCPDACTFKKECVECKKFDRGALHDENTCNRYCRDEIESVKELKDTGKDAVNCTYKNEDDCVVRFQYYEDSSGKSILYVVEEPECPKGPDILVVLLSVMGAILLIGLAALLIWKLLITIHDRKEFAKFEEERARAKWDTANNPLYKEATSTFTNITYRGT
Target sequence in this assay (P08514 32-887 limits assumed): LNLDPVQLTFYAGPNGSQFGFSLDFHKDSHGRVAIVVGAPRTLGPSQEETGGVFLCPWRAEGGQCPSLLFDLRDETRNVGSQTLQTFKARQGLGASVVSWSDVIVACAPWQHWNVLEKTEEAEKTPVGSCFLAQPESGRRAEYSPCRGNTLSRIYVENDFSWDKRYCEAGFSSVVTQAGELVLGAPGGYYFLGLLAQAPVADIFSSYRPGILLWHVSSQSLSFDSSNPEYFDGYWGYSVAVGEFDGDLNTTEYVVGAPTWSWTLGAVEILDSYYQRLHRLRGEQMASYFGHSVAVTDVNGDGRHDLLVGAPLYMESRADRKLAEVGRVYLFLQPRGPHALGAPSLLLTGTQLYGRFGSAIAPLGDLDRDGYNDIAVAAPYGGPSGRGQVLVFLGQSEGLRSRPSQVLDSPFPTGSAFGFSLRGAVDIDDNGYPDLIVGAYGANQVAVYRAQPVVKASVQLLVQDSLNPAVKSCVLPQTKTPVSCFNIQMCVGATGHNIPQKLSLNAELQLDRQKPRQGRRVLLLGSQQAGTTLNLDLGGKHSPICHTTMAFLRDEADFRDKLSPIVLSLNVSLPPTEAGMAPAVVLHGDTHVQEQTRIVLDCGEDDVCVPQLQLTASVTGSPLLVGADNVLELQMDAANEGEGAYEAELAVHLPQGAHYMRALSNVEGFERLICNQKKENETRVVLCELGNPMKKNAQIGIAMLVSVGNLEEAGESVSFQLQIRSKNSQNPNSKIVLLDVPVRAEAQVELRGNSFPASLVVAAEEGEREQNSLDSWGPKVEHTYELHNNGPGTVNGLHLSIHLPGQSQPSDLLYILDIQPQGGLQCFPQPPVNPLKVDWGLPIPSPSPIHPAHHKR
Target sequence in this assay (P08514 891-1039 limits assumed): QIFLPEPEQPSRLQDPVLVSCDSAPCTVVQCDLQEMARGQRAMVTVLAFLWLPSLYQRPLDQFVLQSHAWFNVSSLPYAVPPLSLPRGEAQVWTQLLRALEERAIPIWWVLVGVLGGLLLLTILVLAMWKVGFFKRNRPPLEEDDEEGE

[5] = molecular target: T2, Integrin alpha-IIb/beta-3; test: Inhibition of platelet aggregation by change in light transmittance at 300 uM; format: functional; summary of the method: as §2

Integrin alpha-5/beta-1, sequence (P05556 21-798 limits assumed): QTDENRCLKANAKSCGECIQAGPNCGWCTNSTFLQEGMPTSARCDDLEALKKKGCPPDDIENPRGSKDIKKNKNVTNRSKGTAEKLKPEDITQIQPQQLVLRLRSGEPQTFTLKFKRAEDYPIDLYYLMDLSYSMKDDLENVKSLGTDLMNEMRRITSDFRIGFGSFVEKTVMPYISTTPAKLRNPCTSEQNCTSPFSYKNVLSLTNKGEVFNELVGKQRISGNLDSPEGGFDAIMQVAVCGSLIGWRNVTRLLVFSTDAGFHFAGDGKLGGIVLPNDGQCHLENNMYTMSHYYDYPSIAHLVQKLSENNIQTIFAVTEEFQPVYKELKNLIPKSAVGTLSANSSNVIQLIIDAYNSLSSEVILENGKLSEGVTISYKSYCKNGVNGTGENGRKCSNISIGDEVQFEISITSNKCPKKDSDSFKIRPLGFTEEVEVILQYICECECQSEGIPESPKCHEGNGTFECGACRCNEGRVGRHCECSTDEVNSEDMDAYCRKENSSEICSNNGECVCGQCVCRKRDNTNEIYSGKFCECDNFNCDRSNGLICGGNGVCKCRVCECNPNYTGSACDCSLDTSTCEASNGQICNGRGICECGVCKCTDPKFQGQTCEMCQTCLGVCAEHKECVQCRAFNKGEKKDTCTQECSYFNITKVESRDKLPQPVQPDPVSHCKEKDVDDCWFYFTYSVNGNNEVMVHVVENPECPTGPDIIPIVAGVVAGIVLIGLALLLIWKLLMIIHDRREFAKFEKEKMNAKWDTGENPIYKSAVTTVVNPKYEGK
Integrin alpha-5/beta-1, sequence (P08648 42-894 limits assumed): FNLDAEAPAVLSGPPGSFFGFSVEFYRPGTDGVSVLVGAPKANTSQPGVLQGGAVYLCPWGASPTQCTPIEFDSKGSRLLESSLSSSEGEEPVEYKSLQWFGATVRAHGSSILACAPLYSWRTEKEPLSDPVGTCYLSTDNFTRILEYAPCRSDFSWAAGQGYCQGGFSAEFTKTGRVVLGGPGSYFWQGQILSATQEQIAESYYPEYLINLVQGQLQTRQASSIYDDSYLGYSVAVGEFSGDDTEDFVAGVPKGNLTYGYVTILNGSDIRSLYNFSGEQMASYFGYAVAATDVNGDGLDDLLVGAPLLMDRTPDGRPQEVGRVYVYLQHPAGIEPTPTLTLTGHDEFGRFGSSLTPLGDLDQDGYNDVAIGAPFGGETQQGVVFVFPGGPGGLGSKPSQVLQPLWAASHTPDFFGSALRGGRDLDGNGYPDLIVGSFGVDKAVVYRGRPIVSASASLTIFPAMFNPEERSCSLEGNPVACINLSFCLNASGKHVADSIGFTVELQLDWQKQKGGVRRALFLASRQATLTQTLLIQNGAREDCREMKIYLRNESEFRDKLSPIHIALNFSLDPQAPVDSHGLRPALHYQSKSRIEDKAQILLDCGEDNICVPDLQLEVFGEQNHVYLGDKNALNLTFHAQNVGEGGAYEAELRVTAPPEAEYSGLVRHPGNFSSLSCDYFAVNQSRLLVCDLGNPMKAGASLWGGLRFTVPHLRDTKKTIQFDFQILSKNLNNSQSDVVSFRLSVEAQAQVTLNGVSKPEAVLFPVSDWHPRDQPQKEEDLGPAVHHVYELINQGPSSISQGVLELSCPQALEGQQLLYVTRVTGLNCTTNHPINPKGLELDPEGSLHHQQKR
Integrin alpha-5/beta-1, sequence (P08648 895-1049 limits assumed): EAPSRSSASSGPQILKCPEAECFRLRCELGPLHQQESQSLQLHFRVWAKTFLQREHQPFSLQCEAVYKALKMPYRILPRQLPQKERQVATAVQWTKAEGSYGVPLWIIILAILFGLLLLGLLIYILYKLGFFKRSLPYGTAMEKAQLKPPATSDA
T1 sequence (P05106 27-788 limits assumed): as the sequence (P05106 27-788 limits assumed) above
T1 sequence (P06756 31-889 limits assumed): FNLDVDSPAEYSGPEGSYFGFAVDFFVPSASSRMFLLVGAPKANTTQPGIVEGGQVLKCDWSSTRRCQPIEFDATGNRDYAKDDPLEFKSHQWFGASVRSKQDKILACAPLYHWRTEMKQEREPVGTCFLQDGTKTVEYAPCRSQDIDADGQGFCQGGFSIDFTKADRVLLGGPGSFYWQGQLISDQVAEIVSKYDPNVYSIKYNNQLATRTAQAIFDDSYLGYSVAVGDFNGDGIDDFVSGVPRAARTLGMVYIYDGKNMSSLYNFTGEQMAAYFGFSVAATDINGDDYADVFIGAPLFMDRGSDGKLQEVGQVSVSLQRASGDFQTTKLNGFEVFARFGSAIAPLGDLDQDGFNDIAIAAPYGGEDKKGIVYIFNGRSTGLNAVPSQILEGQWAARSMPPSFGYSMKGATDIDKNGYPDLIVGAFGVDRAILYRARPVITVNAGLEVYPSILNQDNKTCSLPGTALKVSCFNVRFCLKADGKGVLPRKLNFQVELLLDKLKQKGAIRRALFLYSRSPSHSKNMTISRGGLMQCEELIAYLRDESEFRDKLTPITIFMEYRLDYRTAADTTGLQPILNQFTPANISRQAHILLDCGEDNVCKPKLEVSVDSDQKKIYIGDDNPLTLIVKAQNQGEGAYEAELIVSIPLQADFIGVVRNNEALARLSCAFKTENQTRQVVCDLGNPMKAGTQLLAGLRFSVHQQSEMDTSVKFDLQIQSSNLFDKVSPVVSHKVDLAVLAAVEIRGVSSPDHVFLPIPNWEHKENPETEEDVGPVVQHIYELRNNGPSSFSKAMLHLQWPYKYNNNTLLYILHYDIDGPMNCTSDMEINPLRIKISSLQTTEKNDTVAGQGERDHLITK
T1 sequence (P06756 891-1048 limits assumed): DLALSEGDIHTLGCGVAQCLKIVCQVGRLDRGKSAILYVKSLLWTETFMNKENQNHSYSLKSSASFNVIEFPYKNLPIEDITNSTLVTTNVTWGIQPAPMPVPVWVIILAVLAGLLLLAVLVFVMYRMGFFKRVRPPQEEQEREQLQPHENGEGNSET

pIC50 (Integrin alpha-V/beta-3 [1]) | pIC50 (Integrin alpha-V/beta-3 [3]) | pIC50 [4] | SMILES | other results
4.21 |  |  | CCCCS(=O)(=O)N[C@@H](Cc1ccc(OCCCCC2CCNCC2)cc1)C(=O)O [TIROFIBAN] | 
 |  | 5.10 | NCCCCCCOc1ccc(C[C@H](NC(=O)CCc2ccccc2)C(=O)O)cc1 | 
4.25 | 3.80 | 6.59 | O=C(N[C@@H](Cc1ccc(OCCCCC2CCNCC2)cc1)C(=O)O)OCc1ccccc1 | pIC50 [2]: 3.52
 |  | 7.46 | CCCCCC(=O)N[C@@H](Cc1ccc(OCCCCC2CCNCC2)cc1)C(=O)O | 
3.83 | 3.50 |  | NCCCCCCCOc1ccc(C[C@H](NC(=O)OCc2ccccc2)C(=O)O)cc1 | pIC50 (Integrin alpha-5/beta-1): < 3.35

Continued, molecule first:

SMILES | pIC50 (Integrin alpha-V/beta-3 [1]) | pIC50 (Integrin alpha-V/beta-3 [3]) | pIC50 [4] | other results
CC(C)(C)NCC(O)COc1ccc(C[C@H](NC(=O)OCc2ccccc2)C(=O)O)cc1 (stereo partly drawn) | < 3.52 | < 3.52 |  | pIC50 [2]: < 3.52
NC(N)=NCCC[C@H](N)C(=O)NCC(=O)N[C@@H](CC(=O)O)C(=O)N[C@@H](Cc1c[nH]c2ccccc12)C(=O)O (H-RGDW-OH) | 4.85 | 4.47 |  | pIC50 (Integrin alpha-5/beta-1): 4.57
NCCCCCCOc1ccc(C[C@H](NC(=O)OCc2ccccc2)C(=O)O)cc1 |  |  | 4.59 | 
NCCCCCCOc1ccc(CCC(=O)O)cc1 |  |  |  | inhibition [5]: 12%
O=C(O)[C@H](Cc1ccc(OCCCCC2CCNCC2)cc1)NS(=O)(=O)Cc1ccccc1 |  |  | 7.74 | 
CCCCS(=O)(=O)N[C@@H](Cc1ccc(OCCCCCCN)cc1)C(=O)O | 3.82 | 3.48 | 6.11 | pIC50 (Integrin alpha-5/beta-1): < 3.30
